In brackets after ≈: the same amount, converted by molar mass.
Experiments:
Candida albicans [1] = assay: Effect on sterol composition in Candida albicans ATCC 64124 assessed as unknown sterol level at 1.95 ug/mL incubated for 10 mins by LC-MS analysis (reference value: 2.67 to 6.98%)
[2] = Hemolytic activity in mouse erythrocytes assessed as hemolysis level at 15.6 ug/ml incubated for 1 hr at 37 degC; assay type: ADME, cell-based, Erythrocyte; conditions: read-out: Activity
Outline: (§1)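 Mouse erythrocytes incubated 1 h at 37 °C with test agents over 1.95 to 125 µg/mL. Percent lysis is read for each concentration.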

Candida albicans [3] = assay: Effect on sterol composition in Candida albicans ATCC 10231 assessed as ergosterol level at 0.125 ug/mL incubated for 10 mins by GC-MS analysis (reference value: 91.15%)
Candida albicans [4] = assay: Antifungal activity against ITC and FLC-resistant Candida albicans ATCC MYA-90819 incubated for 48 hrs by modified CLSI M27-A3 protocol based method; assay type: functional; conditions: ATCC MYA-90819, 48 h
[5] = Hemolytic activity in mouse erythrocytes assessed as hemolysis level at 7.8 ug/ml incubated for 1 hr at 37 degC; assay type: ADME, cell-based, Erythrocyte; conditions: read-out: Activity
Outline: as §1

[6] = Toxicity in human BEAS2B cells assessed as reduction in cell viability incubated for 24 hrs by resazurin dye based assay; conditions: BEAS-2B cells
Outline: (§2)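 Toxicity tested in the nucleated lines A549 and BEAS-2B to give EC50 values. Selectivity index is EC50 against the mammalian line divided by the MIC against a given fungal strain.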

[7] = Hemolytic activity in mouse erythrocytes assessed as hemolysis level at 31.3 ug/ml incubated for 1 hr at 37 degC; assay type: ADME, cell-based, Erythrocyte; conditions: read-out: Activity
Outline: as §1

Candida albicans [8] = assay: Effect on sterol composition in Candida albicans ATCC 64124 assessed as ergosterol level at 1.95 ug/mL incubated for 10 mins by LC-MS analysis (reference value: 54.72%)
Candida albicans [9] = assay: Antifungal activity against ITC and FLC-susceptible Candida albicans ATCC MYA-2876 incubated for 48 hrs by modified CLSI M27-A3 protocol based method; assay type: functional; conditions: ATCC MYA-2876, 48 h
Outline: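 Because these Candida strains show trailing growth, MIC-2 was read, meaning 50% growth inhibition. Caspofungin and voriconazole were tested here; other controls came from earlier work.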

[10] = Hemolytic activity in mouse erythrocytes assessed as hemolysis level at 1.95 ug/ml incubated for 1 hr at 37 degC; assay type: ADME, cell-based, Erythrocyte; conditions: read-out: Activity
Outline: as §1

Nakaseomyces glabratus = assay: Antifungal activity against Candida glabrata ATCC 2001 incubated for 48 hrs by modified CLSI M27-A3 protocol based method; assay type: functional; conditions: ATCC 2001, 48 h
Candida albicans [11] = assay: Effect on sterol composition in Candida albicans ATCC 10231 assessed as lanosterol level at 0.125 ug/mL incubated for 10 mins by GC-MS analysis (reference value: 4.17%)
Pichia kudriavzevii = assay: Antifungal activity against Candida krusei ATCC 6258 incubated for 48 hrs by modified CLSI M27-A3 protocol based method; assay type: functional; conditions: ATCC 6258, 48 h
Outline: (§3)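 For C. albicans ATCC 10231, C. krusei ATCC 6258 and C. parapsilosis ATCC 22019, MIC-0 was read, meaning complete growth inhibition. For azole controls, MIC-2 (50% growth inhibition) was reported instead. Caspofungin and voriconazole were tested here; other controls came from earlier work.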

[12] = Hemolytic activity in mouse erythrocytes assessed as hemolysis level at 125 ug/ml incubated for 1 hr at 37 degC; assay type: ADME, cell-based, Erythrocyte; conditions: read-out: Activity
Outline: as §1

in vitro = conditions: mouse, mouse erythrocytes
[13] = Hemolytic activity in mouse erythrocytes assessed as hemolysis level at 3.9 ug/ml incubated for 1 hr at 37 degC; assay type: ADME, cell-based, Erythrocyte; conditions: read-out: Activity
Outline: as §1

Candida albicans [14] = assay: Antifungal activity against Candida albicans ATCC 64124 incubated for 48 hrs by modified CLSI M27-A3 protocol based method; assay type: functional; conditions: ATCC 64124, 48 h
Candida albicans [15] = assay: Effect on sterol composition in Candida albicans ATCC 64124 assessed as eburicol level at 1.95 ug/mL incubated for 10 mins by LC-MS analysis (reference value: 6.28%)
Candida albicans [16] = assay: Antifungal activity against ITC and FLC-susceptible Candida albicans ATCC MYA-2310 incubated for 48 hrs by modified CLSI M27-A3 protocol based method; assay type: functional; conditions: ATCC MYA-2310, 48 h
[17] = Toxicity in human A549 cells assessed as reduction in cell viability incubated for 24 hrs by resazurin dye based assay
Outline: as §2

Candida albicans [18] = assay: Effect on sterol composition in Candida albicans ATCC 10231 assessed as unknown sterol level at 0.125 ug/mL incubated for 10 mins by GC-MS analysis (reference value: 1.88 to 2.78%)
Candida parapsilosis = assay: Antifungal activity against Candida parapsilosis ATCC 22019 incubated for 48 hrs by modified CLSI M27-A3 protocol based method; assay type: functional; conditions: Lodderomyces parapsilosis, ATCC 22019, 48 h
Outline: as §3

Candida albicans [19] = assay: Effect on sterol composition in Candida albicans ATCC 64124 assessed as lanosterol level at 1.95 ug/mL incubated for 10 mins by LC-MS analysis (reference value: 29.38%)

Which results are given for OC(Cn1cncn1)(Cn1cncn1)c1ccc(F)cc1F [FLUCONAZOLE]?
Activity (Candida albicans [1]): 0.02 - 9.75%; hemolysis at 1 h, 15.6 ug/ml [2]: 0%; Activity (Candida albicans [3]): 93.79%; MIC50 (Candida albicans [4]): > 408 µM; hemolysis at 1 h, 7.8 ug/ml [5]: 0%; EC50 at 24 h [6]: > 62.5 µg/mL; hemolysis at 1 h, 31.3 ug/ml [7]: 7.5%; Activity (Candida albicans [8]): 48.03%; MIC50 (Candida albicans [9]): 50.9 µM (≈ 15.6 µg/mL); hemolysis at 1 h, 1.95 ug/ml [10]: 0%; MIC50 (Nakaseomyces glabratus): > 102 µM; Activity (Candida albicans [11]): 3.81%; MIC50 (Pichia kudriavzevii): > 102 µM; hemolysis at 1 h, 125 ug/ml [12]: 13.4%; hemolysis at 1 h, 62.5 ug/ml (in vitro): 2.7%; hemolysis at 1 h, 3.9 ug/ml [13]: 0%; MIC50 (Candida albicans [14]): > 408 µM; Activity (Candida albicans [15]): 11.61%; MIC50 (Candida albicans [16]): > 408 µM; EC50 at 24 h [17]: > 62.5 µg/mL; Activity (Candida albicans [18]): 1.12 - 1.25%; MIC50 (Candida parapsilosis): 6.4 µM (≈ 1.96 µg/mL); Activity (Candida albicans [19]): 30.59%
